proCasp7 act = activates human procaspase-7, counter-screen for procaspase-3 activators; P55210; recombinant procaspase-7, Ac-DEVD-pNA absorbance 405 nm; D23A/D198A/D206A triple mutant, cannot self-cleave; scale: DMSO 0, 5 µM enzyme 100; activation, % at 8.5 µM; 0.093% of 330,000 active; AID 463210;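 active = percent activation above the screen-wide mean plus 3 SD, cut at about 25% in these data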
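System: Procaspase-7 triple mutant (PC-7 D3A); measure: % activation from two-timepoint absorbance difference, scaled to controls; times: 1 h compound preincubation, 2 h substrate cleavage, 25 °C; also added: Ac-DEVD-pNA substrate, 400 µM as added; measured by: Epi-absorbance of released pNA at 405 nm, two timepoints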
Apaf1 inhib = human Apaf-1 inhibition; O14727; AID 489030; reconstituted apoptosome caspase-3 activity, DEVD-Rh110 fluorescence; inhibition, % at 20 µM; 0.71% of 330,000 active; active = inhibition of at least 40% at 20 µM
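Medium: Hepes buffer, pH 7.5 / System: biochemical Apaf-1 apoptosome reconstitution / Measured by: Rh110 fluorescence, excitation 480 nm, emission 540 nm / Times: compound with Apaf-1, dATP, procaspase-3 30 min, then 50 min reaction, room temperature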
ZTA DNA inh = ZTA (EBV) inhibition in EBNA-1 counter-screen; ZTA-DNA binding, fluorescence polarization; inhibition, % at 11 µM; AID 2234; 0.15% of 320,000 active; in the data active = inhibition above about 33%
EBNA-1 inhibitor = blocks EBNA-1 binding to DNA | EBNA-1 DNA binding, fluorescence polarization | inhibition, % at 14.8 µM | 0.34% of 300,000 active | AID 1950; in the data active = inhibition above about 28%
GSTO1 counter = GSTO1 inhibition, counter-screen for RBBP9 inhibitors | AID 1974 | 1.1% of 300,000 active | recombinant GSTO1, activity-based probe fluorescence polarization | inhibition, % at 5.96 µM | P78417;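 active = inhibition above the campaign mean inhibition plus 3 SD, cut at about 35% in these data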
proCasp3 act = procaspase-3 (human) activation; 0.11% of 330,000 active; recombinant procaspase-3 D3A, Ac-DEVD-pNA absorbance 405 nm; P42574; AID 463141; activation, % at 8.5 µM;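 active = activation above the mean of all tested compounds plus 3 SD, cut at about 21% in these data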
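Assay system: Procaspase-3 D3A mutant, all three cleavage aspartates alanine. Buffer or medium: Zinc-free HEPES saline buffer with Triton X-100. Times: 1 h compound preincubation, 2 h substrate hydrolysis at 25 °C. Measured by: 405 nm absorbance of p-nitroaniline, reads at 0 and 120 min. Read-out basis: percent activation relative to control range. Replicates: singlicate.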
GSTO1 inh conf = GSTO1 (human) inhibition, confirmation | shares compounds with GSTO1 counter | recombinant GSTO1, probe fluorescence polarization | inhibition, % at 5.96 µM | 54% of 2,400 active;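 active = inhibition above the primary screen's cutoff, its mean inhibition plus 3 SD, cut at about 35% in these data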;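 also: loss of polarization as inhibitors block binding of rhodamine sulfonate ester activity probe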
ZTA inh confirm = EBV ZTA DNA binding inhibition, confirmation. shares compounds with ZTA DNA inh. 30% of 320 active. Zta-ZRE DNA binding, fluorescence polarization. inhibition, % at 11.1 µM;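 active = mean inhibition across triplicate runs above the hit threshold derived for the original primary screen, cut at about 33% in these data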
EBNA1 counter = EBNA-1 DNA binding inhibition, counter-screen for ZTA; shares compounds with ZTA DNA inh; fluorescence polarization; inhibition, % at 14.8 µM; 320 tested, under 10 active
proCasp7 act trip = counter-screen: procaspase-7 (human) activation in triplicate | shares compounds with proCasp3 act | recombinant procaspase-7, Ac-DEVD-pNA absorbance; asp23/198/206-to-Ala mutant, cannot self-cleave | activation, % at 8.5 µM | 210 tested, under 10 active;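 active = mean activation above a set limit taken from an earlier procaspase-7 screen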
procasp3 conf = procaspase-3 (human) activation, confirmed; shares compounds with proCasp3 act; recombinant PC-3 D3A, Ac-DEVD-pNA absorbance 405 nm; 100% is higher-enzyme control; activation, % at 8.5 µM; 10% of 210 active;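 active = mean activation above a set limit carried over from the earlier primary screen, cut at about 22% in these data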
PC3 D3A act = counter-screen: procaspase-3 (human) activation; activation, % at 8.5 µM; shares compounds with proCasp7 act; recombinant PC-3 D3A, Ac-DEVD-pNA absorbance 405 nm; aspartates 9, 28, 175 changed to alanine; 100% = enzyme control; 290 tested, under 10 active;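 active = mean percent activation across triplicates above a set limit taken from the earlier primary procaspase-3 screen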
Procasp7 act = procaspase-7 (human) activation, dual activator confirmation; activation, % at 8.5 µM; shares compounds with proCasp7 act; 290 tested, under 10 active; recombinant procaspase-7, Ac-DEVD-pNA absorbance 405 nm; D23A/D198A/D206A mutant that cannot self-cleave; AID 493115;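 active = mean activation above a set limit carried over from the earlier primary screen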
Apaf-1 inh conf2 = confirmation of Apaf-1 inhibitors; AID 504614; shares compounds with Apaf1 inhib; reconstituted apoptosome, caspase-3 DEVD-Rh110 fluorescence; inhibition, % at 20 µM; 25% of 1,800 active;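 active = mean inhibition of at least 40% at 20 µM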
Rh110 interf inh = interferes with Rh110 fluorescence, flagging false Apaf-1 inhibitors | shares compounds with Apaf1 inhib | Rh110 fluorescence interference, quenched caspase reaction | activation (fluorescence interference), % at 20 µM | 1,800 tested, under 10 active | AID 504615;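 active = signal rise of 40% or more at 20 µM, treated as a fluorescence artifact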
Fluor interf inh = shows fluorescence interference in the Apaf-1 inhibitor assay format | IC50, µM | 460 tested, under 10 active | fluorescence interference counterscreen, Apaf-1 assay format | shares compounds with Apaf1 inhib
Each line names hits and unclear results; the compound was inactive in the other large screens (follow-up assays come after a bar, where shown). Only some compounds are listed: those with a hit (about 1.8% of all), similar ones and a draw of the others. Unless noted, no rule for the calls is given here.

COC(=O)C(O)(c1c[nH]c2ccccc12)C(F)(F)F (stereo not drawn)	none
COc1cc2c(cc1O)C[C@H]1NCCc3cc4c(c-2c31)OCO4	Apaf1 inhib 71.0, GSTO1 counter 54.6 | GSTO1 inh conf inactive | Apaf-1 inh conf2 inactive | Rh110 interf inh inactive
COC(=O)C(O)(c1c(C)[nH]n(-c2ccccc2)c1=O)C(F)(F)F (stereo not drawn)	Apaf1 inhib 78.6, GSTO1 counter 50.1 | GSTO1 inh conf 52.4 | Apaf-1 inh conf2 52.3 | Rh110 interf inh inactive | Fluor interf inh inactive
COCCOC(=O)c1c(N)n(Cc2ccccc2)c2nc3ccccc3nc12	Apaf1 inhib 82.6 | Apaf-1 inh conf2 inactive | Rh110 interf inh inactive
C=CCN1C(=O)NC(=O)/C(=C\c2ccc(-c3ccccc3[N+](=O)[O-])o2)C1=O	none
CC(C)OCCCNC(=O)c1c(N)n(CC2CCCO2)c2nc3ccccc3nc12 (stereo not drawn)	Apaf1 inhib 93.9 | Apaf-1 inh conf2 inactive | Rh110 interf inh inactive
CC[n+]1c(/C=C/C=C/c2ccc(N(C)C)cc2)sc2ccccc21	ZTA DNA inh 163.9, EBNA-1 inhibitor 105.1, proCasp3 act 39.1 | proCasp7 act trip inactive | procasp3 conf inactive
Cc1cc(OC(C)C(=O)N[C@H](C(=O)O)c2ccccc2)c2c3c(c(=O)oc2c1)CCC3 (stereo partly drawn)	none
C=CCN1CC[C@]23c4c5ccc(O)c4O[C@H]2C(=O)CC[C@@]3(O)[C@H]1C5	none
CCCCOP(=O)(OCCCC)/C(C#N)=C(/C)O	ZTA DNA inh active | ZTA inh confirm inactive | EBNA1 counter inactive
O=C(Nc1ccc2ccccc2c1)c1nn(C23CC4CC(CC(C4)C2)C3)cc1Br	none
CC(C)[C@@]1(NC(=O)[C@@H]2C[C@@H]3c4cccc5[nH]cc(c45)C[C@H]3N(C)C2)O[C@@]2(O)[C@@H]3CCCN3C(=O)[C@H](Cc3ccccc3)N2C1=O	none
CCOP(=S)(OCC)SCCSCC	none (no result: EBNA-1 inhibitor, GSTO1 counter)
CCOC(=O)c1ccc2[nH]c(-c3ccc(S(=O)(=O)F)cc3)cc(=O)c2c1	none
Cc1ccc(-c2nc3ccccc3c(=O)n2-c2cccc(C)n2)cc1	proCasp3 act 44.4 | proCasp7 act trip inactive | procasp3 conf inactive
CN1C[C@H](CO)C=C2c3cccc4[nH]cc(c34)C[C@H]21	none
O=c1[nH]c(O)c(N=Nc2ccc([N+](=O)[O-])cc2)c(=O)[nH]1	none
C[n+]1c(-c2ccccc2)sc2ccccc21	none
COc1cc(C(c2c(C)[nH]n(-c3ccccc3)c2=O)c2c(C)[nH]n(-c3ccccc3)c2=O)cc(OC)c1OC	Apaf1 inhib 91.8, GSTO1 counter 79.2 | Apaf-1 inh conf2 62.1 | Rh110 interf inh inactive | Fluor interf inh inactive
CCCCn1c(NS(=O)(=O)c2ccc(C)cc2)c(C(=O)OCC)c2nc3ccccc3nc21	Apaf1 inhib 90.3, GSTO1 counter 82.2 | Apaf-1 inh conf2 inactive | Rh110 interf inh inactive
NC(N)=N/N=C/c1cn(-c2ccccc2)nc1-c1cccs1	Apaf1 inhib 40.9 | Apaf-1 inh conf2 inactive | Rh110 interf inh inactive
O=C1NC(=O)C(=Cc2ccc3ccccc3c2)C(=O)N1	none
CCCNC(=O)c1c(N)n(CC2CCCO2)c2nc3ccccc3nc12 (stereo not drawn)	Apaf1 inhib 92.6, GSTO1 counter 35.1 | Apaf-1 inh conf2 44.3 | Rh110 interf inh inactive | Fluor interf inh inactive
N/C(=N\[N+](=O)[O-])N1CCN(C(=O)c2ccccn2)CC1	none
CCOc1ccc(-n2c(O)c(N=Nc3c(C)n(C)n(-c4ccccc4)c3=O)c(=O)[nH]c2=O)cc1	none
CC(=O)c1cccc(OCC(=O)N2CCN(CC(=O)Nc3cccc(F)c3)CC2)c1	none (no result: EBNA-1 inhibitor, GSTO1 counter)
Cc1ccc(S(=O)(=O)N2CN3CCN(C3)C2)cc1	none
CCn1nc(/C=C/c2ccccc2)nc2c(=O)n(C)c(=O)nc1-2	Apaf1 inhib 98.8 (no result: proCasp7 act, ZTA DNA inh, EBNA-1 inhibitor, GSTO1 counter, proCasp3 act) | Apaf-1 inh conf2 100.3 | Rh110 interf inh inactive | Fluor interf inh inactive
COc1ccc(-n2c(C)nc3ccccc3c2=O)c([N+](=O)[O-])c1	none
COc1ccc(Cn2c(O)c(/C=N/NC(=O)c3ccccc3)c(=O)[nH]c2=O)cc1	none
O=c1[nH]c2ccccc2c(=O)n1-c1ccc(Cl)cc1Cl	ZTA DNA inh 34.9 | ZTA inh confirm inactive | EBNA1 counter inactive
Nc1c(C(=O)NCc2ccco2)c2nc3ccccc3nc2n1Cc1ccccc1	proCasp7 act 45.8 | PC3 D3A act inactive | Procasp7 act inactive
COC(=O)C1=C(c2ccc3ccccc3c2)C[C@@H]2CC[C@H]1N2C(=O)NCCCOC(C)C	none (no result: EBNA-1 inhibitor, GSTO1 counter)
COc1ccc(Cn2c(N)c(C(=O)NCc3ccco3)c3nc4ccccc4nc32)cc1	Apaf1 inhib 66.9 | Apaf-1 inh conf2 inactive | Rh110 interf inh inactive
COC(=O)C1=C(c2ccc(OCc3ccccc3)cc2)C[C@@H]2CC[C@H]1N2C(=O)NC1CCN(Cc2ccccc2)CC1	Apaf1 inhib 57.7 (no result: EBNA-1 inhibitor, GSTO1 counter) | Apaf-1 inh conf2 inactive | Rh110 interf inh inactive
